Measured values from different studies.
Each line is one published result; the experiments were not run side by side.
PRPF4B: Serine/threonine-protein kinase PRP4 homolog (PRPF4B, Homo sapiens, UniProt Q13523)

CCN(CC)CCCC[C@H](NC(=O)[C@H](CC(C)C)NC(=O)[C@H](C)NC(=O)[C@H](Cc1ccccc1)NC(=O)c1ccc(C(C)(C)C)cc1)C(=O)N[C@@H](CO)C(=O)OC — ΔTm (SWI/SNF-related matrix-associated actin-dependent regulator of chromatin subfamily A member 2 (SMARCA2, Homo sapiens, UniProt P51531); thermal stability, DSF; 25 µM): 0.14 °C
Brc1cc2c(N3CCNCC3)nccn2c1 — ΔTm (Beta-secretase 1 (BACE1, Homo sapiens, UniProt P56817); thermal stability, DSF; 2.1 mM, pH 5.4): -0.27 °C
Nc1ncc(-c2nc(N3CCOCC3)nc(N3CCOCC3)n2)c(C(F)F)n1 — remaining binding (SRSF protein kinase 3 (SRPK3, Homo sapiens, UniProt Q9UPE1); binding, competition with immobilised ligand; 10 µM): 77%
COc1ncccc1-c1cnn2ccc(N3CCN(C(=O)OC(C)C)CC3)nc12 — remaining binding (PRPF4B; binding, competition with immobilised ligand; 1 µM): 28%
CC[C@H](C)[C@H](NC(=O)[C@H](CO)NC(=O)[C@@H](N)CCCCN)C(=O)N[C@H](C(=O)N[C@@H](CC(N)=O)C(=O)N[C@@H](Cc1ccccc1)C(=O)N[C@@H](CCC(=O)O)C(=O)N[C@@H](CCCCN)C(=O)N[C@@H](CC(C)C)C(=O)O)[C@@H](C)CC — Km (Endoplasmic reticulum aminopeptidase 2 (ERAP2, Homo sapiens, UniProt Q6P179); enzyme activity, substrate, mass spectrometry): 12.3 µM
Nc1cccc(-c2nsc(=O)o2)c1 — kinact/KI (Proteasome Macropain subunit MB1 (PSMB5, Homo sapiens, UniProt P28074); enzyme activity, inhibitor): 7.2 M⁻¹ s⁻¹
CCN1CCN(Cc2ccc(C(=O)Nc3ccc(C)c(Oc4ccc5c(c4)CC(=O)N5)c3)cc2C(F)(F)F)CC1 — remaining binding (PRPF4B; binding, competition with immobilised ligand; 1 µM): 100%
Cn1cc(-c2cccc(N3CCc4c(sc5c4CC(C)(C)C5)C3=O)c2CO)cc(Nc2ccncn2)c1=O — inhibition (PAS domain-containing serine/threonine-protein kinase (PASK, Homo sapiens, UniProt Q96RG2); enzyme activity, inhibitor; 1 µM): 21%
C#Cc1n[nH]c2c(-c3cn(C(C)c4ccccn4)c(=O)[nH]c3=O)cc(F)cc12 (centres unmarked) — inhibition (Epidermal growth factor receptor (EGFR, Homo sapiens, UniProt P00533, L858R/T790M); enzyme activity, inhibitor; 1 µM): -1.7%
O=C(Nc1cccnn1)N1CCN([C@@H]2CCOc3cc(C(F)(F)F)ccc32)CC1 — inhibition (Neuropeptide Y receptor type 1 (NPY1R, Homo sapiens, UniProt P25929); cell-free assay; 20 µM): -5%
COc1ccc(S(=O)(=O)N2CCCCC2)cc1C — inhibition (Vasopressin V2 receptor (AVPR2, Homo sapiens, UniProt P30518); ligand displacement, radioligand; 10 µM): < 30%
COc1cc(Cl)c(C(=O)N[C@@H](CN[C@H]2CC[C@@H](N)CC2)Cc2ccc(C#N)cc2)cc1-c1ccc(CN[C@H](C)c2ccc(C)cc2)o1 — remaining activity (PRPF4B; enzyme activity, inhibitor; 1 µM): 90%
Cn1cc(-c2cc(F)cc(N3CCn4c(cc5c4CCCC5)C3=O)c2CO)cc(Nc2ccc(N3CCN(C4COC4)CC3)cn2)c1=O — inhibition (Muscle, skeletal receptor tyrosine-protein kinase (MUSK, Homo sapiens, UniProt O15146); enzyme activity, inhibitor; 0.1 µM): 17%
Cc1nn(C)cc1-c1nc2c(N3CCN(Cc4ccc(Cl)cc4)CC3)c(Cl)cnc2[nH]1 — remaining binding (Ribosomal protein S6 kinase alpha-2, C-terminal kinase domain (RPS6KA2, Homo sapiens, UniProt Q15349); binding, competition with immobilised ligand; 1 µM): 100%
